A short description of assay [1]: Growth inhibition of patient derived CLL cells after 48 hrs by annexin V-FITC staining based flow cytometric analysis. The format is functional. As to conditions: Homo sapiens, CLL-CII. In short, it runs like this: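 Freshly isolated primary CLL cells (10⁶/mL) in RPMI with 10% foetal calf serum, L-glutamine, penicillin and streptomycin, 37 °C, 5% CO₂, exposed to inhibitor for 48 h. Cells labelled with CD19-APC and annexin V-FITC; apoptosis quantified by flow cytometry in CD19+ cells. LD50 is the concentration killing 50% of CLL cells.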
(In flow cytometry, cells or beads pass a laser one at a time.)

Assay [2] addresses Vascular endothelial growth factor receptor 2 (Homo sapiens) (UniProt P35968). Kind of assay: Inhibition of recombinant human KDR 790 to end residues ) using myelin basic protein as substrate incubated for 40 mins by scintillation counting method. In short, it runs like this:
(§1)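 The 60-kinase diversity panel was run as a radiometric assay with ATP at each kinase's Km(app). Compound was tested at one fixed concentration across all kinases.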

The target in assay [3] is Mitogen-activated protein kinase kinase kinase 9 (Homo sapiens) (UniProt P80192). Kind of assay: Inhibition of recombinant human full length MLK1 (134 to 414 residues)using casein as substrate incubated for 40 mins by scintillation counting method. In short, it runs like this:
as §1

The subject of assay [4] is A2780. Kind of assay: Induction of apoptosis in human A2780 cells assessed as necrotic cells at 0.5 uM after 24 hrs by Annexin V-FITC/PI staining based flow cytometric analysis (reference value: 3.6%). Type of assay: functional. In outline:
(§2)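 A2780 cells cultured 24 h in medium alone or with varying inhibitor concentrations, then stained with FITC-annexin V/PI per kit protocol and analysed by flow cytometry. Run in triplicate and repeated at least twice; significance by one-way ANOVA, p < 0.01.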

Assay [5] has as its system A2780. Kind of assay: Induction of apoptosis in human A2780 cells assessed as necrotic cells at 1 uM after 24 hrs by Annexin V-FITC/PI staining based flow cytometric analysis (reference value: 3.6%). Type of assay: functional. In outline:
as §2

For assay [6], the system named is A2780. Kind of assay: Induction of apoptosis in human A2780 cells assessed as viable cells at 5 uM after 24 hrs by Annexin V-FITC/PI staining based flow cytometric analysis (reference value: 92%). Type of assay: functional. As to conditions: read-out: Activity. In outline:
as §2

Assay [7] relates to A2780. Kind of assay: Induction of apoptosis in human A2780 cells assessed as necrotic cells at 5 uM after 24 hrs by Annexin V-FITC/PI staining based flow cytometric analysis (reference value: 3.6%). The format is functional. In short, it runs like this: as §2
The subject of assay [8] is A2780. Kind of assay: Induction of cell cycle arrest in human A2780 cells assessed as accumulation at pre-G1 phase at 1 uM after 24 hrs by propidium iodide staining based flow cytometric analysis (reference value: 1.2%). The format is functional.
Assay [9] deals with A2780. Kind of assay: Induction of cell cycle arrest in human A2780 cells assessed as accumulation at G1/G0 phase at 5 uM after 24 hrs by propidium iodide staining based flow cytometric analysis (reference value: 56.7%). Type of assay: functional. In short, it runs like this: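 4 × 10⁵ A2780 cells cultured 24 h in medium alone or with varying inhibitor concentrations, harvested into hypotonic fluorochrome solution (0.1% sodium citrate, 0.1% Triton X-100, propidium iodide, 100 ug/ml RNase A), and DNA content analysed by flow cytometry. Representative of three independent experiments.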

Assay [10] relates to A2780. Kind of assay: Induction of apoptosis in human A2780 cells assessed as reduction in XIAP protein expression after 24 hrs by Western blot analysis. Type of assay: functional, cell-based. Particulars: dose 0.5-5 µM. In short, it runs like this: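 A2780 cells treated for 24 h over a concentration series, then lysates analysed by Western blotting.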
(Immunoblotting shows a protein as a band on a membrane.)

For assay [11], the system named is HCT-116. Kind of assay: Induction of apoptosis in human HCT-116 cells assessed as reduction in Mcl-1 protein expression after 24 hrs by Western blot analysis. The format is functional, cell-based. As to conditions: dose 0.5-5 µM.
Assay [12] deals with HCT-116. Kind of assay: Induction of apoptosis in human HCT-116 cells assessed as reduction in XIAP protein expression after 24 hrs by Western blot analysis. The format is functional, cell-based. Particulars: dose 0.5-5 µM.

Calls of active or inactive are those of the source. The rule behind the calls is not given here.

Usually GI50 stands for the concentration at which growth is held to half of that of the control.

Sequence of Mitogen-activated protein kinase kinase kinase 9 (Homo sapiens) (P80192 whole entry, looked up, the tested form may be a part): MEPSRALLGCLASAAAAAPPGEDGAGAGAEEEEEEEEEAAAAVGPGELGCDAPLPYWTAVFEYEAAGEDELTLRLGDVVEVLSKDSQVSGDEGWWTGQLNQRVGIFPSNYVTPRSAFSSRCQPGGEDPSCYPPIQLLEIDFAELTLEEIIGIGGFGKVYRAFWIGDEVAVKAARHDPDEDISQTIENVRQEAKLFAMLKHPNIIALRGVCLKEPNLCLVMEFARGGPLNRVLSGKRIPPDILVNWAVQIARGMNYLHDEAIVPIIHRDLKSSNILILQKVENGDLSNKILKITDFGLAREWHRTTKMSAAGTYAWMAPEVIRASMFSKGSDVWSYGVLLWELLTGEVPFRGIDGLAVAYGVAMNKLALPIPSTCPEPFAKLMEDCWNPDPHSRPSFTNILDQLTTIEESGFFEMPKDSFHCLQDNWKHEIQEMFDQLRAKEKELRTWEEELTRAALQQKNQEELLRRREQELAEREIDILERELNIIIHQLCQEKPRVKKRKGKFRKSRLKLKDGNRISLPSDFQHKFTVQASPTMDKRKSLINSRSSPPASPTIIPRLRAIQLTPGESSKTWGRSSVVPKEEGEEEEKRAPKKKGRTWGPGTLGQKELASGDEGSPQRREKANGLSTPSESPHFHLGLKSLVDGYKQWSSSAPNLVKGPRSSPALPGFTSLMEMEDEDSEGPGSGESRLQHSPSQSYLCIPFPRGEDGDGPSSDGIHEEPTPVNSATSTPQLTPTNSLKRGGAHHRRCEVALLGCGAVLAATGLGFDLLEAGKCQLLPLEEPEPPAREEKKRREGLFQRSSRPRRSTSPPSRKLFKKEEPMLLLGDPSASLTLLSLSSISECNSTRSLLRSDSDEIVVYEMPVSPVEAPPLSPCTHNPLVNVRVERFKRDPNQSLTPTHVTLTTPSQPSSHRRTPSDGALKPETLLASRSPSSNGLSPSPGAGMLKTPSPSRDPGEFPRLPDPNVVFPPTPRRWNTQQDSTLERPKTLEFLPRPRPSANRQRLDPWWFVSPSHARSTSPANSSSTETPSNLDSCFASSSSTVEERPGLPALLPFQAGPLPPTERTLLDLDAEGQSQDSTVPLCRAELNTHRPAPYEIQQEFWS
Sequence of Vascular endothelial growth factor receptor 2 (Homo sapiens) (P35968 whole entry): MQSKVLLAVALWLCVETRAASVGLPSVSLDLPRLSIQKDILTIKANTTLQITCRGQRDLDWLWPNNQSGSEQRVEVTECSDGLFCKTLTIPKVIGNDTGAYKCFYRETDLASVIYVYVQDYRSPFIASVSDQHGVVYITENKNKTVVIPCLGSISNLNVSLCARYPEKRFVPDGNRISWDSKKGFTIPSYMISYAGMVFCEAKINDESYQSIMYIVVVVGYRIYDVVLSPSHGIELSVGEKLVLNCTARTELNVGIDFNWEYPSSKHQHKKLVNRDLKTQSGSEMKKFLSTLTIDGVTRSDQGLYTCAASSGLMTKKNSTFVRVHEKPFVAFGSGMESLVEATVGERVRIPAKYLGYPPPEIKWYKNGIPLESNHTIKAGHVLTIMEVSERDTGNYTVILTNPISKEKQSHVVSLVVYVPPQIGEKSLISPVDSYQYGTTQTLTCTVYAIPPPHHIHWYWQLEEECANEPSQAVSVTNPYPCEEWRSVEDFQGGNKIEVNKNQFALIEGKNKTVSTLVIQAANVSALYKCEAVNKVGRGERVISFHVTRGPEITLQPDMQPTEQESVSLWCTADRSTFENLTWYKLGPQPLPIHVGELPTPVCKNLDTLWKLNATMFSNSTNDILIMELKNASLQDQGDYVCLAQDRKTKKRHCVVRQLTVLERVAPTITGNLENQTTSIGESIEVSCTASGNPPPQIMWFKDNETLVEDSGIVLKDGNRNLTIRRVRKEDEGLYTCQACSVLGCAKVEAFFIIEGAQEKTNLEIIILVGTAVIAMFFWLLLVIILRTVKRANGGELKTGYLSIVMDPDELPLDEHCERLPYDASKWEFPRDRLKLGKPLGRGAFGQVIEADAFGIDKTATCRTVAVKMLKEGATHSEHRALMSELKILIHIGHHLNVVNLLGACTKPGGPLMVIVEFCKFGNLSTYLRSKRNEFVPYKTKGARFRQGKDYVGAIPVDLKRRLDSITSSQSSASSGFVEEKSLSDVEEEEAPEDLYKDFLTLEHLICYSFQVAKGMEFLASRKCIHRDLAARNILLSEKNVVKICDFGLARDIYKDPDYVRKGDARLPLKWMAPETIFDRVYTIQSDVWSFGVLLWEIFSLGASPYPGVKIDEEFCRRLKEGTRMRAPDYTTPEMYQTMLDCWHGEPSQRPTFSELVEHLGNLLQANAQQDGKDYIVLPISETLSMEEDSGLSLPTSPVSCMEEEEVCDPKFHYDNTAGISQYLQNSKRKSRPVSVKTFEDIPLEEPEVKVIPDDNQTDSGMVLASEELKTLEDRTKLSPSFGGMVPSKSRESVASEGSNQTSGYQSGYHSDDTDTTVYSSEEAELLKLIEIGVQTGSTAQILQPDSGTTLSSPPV

In assay [1], `CNc1nc(C)c(-c2nc(Nc3cccc(N4CCN5CCC4CC5)c3)ncc2C)s1` returned a GI50 of 1500 nM. Besides, the inhibition result in [2] and in assay [3] was “Active” throughout. In addition, the Activity in the assay on A2780 [4] is 1.9%; in the assay on A2780 [5], 3%; in the assay with A2780 [7], 5.6%; in the assay on A2780 [8], 6.5%; in the assay with A2780 [9], 31.5%; in the assay with A2780 [10], “Dose-Dependent Effect”. Moreover, the Activity result in the assay on HCT-116 [11] and in the assay on HCT-116 [12] was “Dose-Dependent Effect” in each case. In addition, the viability at 5 µM with A2780 [6] was found to be 22.6%.

For the origin of these results see ChEMBL document CHEMBL4819032, “Structure-based design of highly selective 2,4,5-trisubstituted pyrimidine CDK9 inhibitors as anti-cancer agents” (Eur J Med Chem, 2021).
